According to ChEMBL document CHEMBL3352038, “Discovery of cytotoxic dolastatin 10 analogues with N-terminal modifications” (J Med Chem, 2014):
Non-standard residues stand in square brackets, D forms with d. Residues, ends and D or L forms follow the SMILES beside them. *: point of attachment. Dolaproine = CO[C@@H]([C@@H]1CCCN1)[C@@H](C)C(=O)O; Dil = CC[C@H](C)[C@H](NC)[C@@H](CC(=O)O)OC; Doe = c1ccc(C[C@H](N*)c2nccs2)cc1; X1 = C[C@@H](N*)[C@@H](O)c1ccccc1; NMeV = CN[C@H](C(=O)O)C(C)C; NMeA = CN[C@@H](C)C(=O)O; NMeAib = CNC(C)(C)C(=O)O; Ac5c = NC1(C(=O)O)CCCC1; Ac3c = NC1(C(=O)O)CC1; Aib = CC(C)(N)C(=O)O; Sar = CNCC(=O)O

Legend:
[1] = tested on: BT-474; assay: Cytotoxicity against human BT474 cells assessed as cell viability incubated fore 4 days by MTS assay; assay type: functional; conditions: BT-474, 96 h
Procedure, shortened: (§1)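 Cells seeded at low density in 96-well plates, dosed next day with 3-fold serial dilutions at 10 concentrations in duplicate. Incubated 4 days at 37C/5% CO2. Viability read by MTS reagent (1.5 h), absorbance at 490 nm. Four-parameter logistic fit. Reported as arithmetic mean GI50 (nM) with standard deviation over n individual runs, each run a duplicate readout.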

[2] = tested on: NCI-N87; assay: Cytotoxicity against human NCI-N87 cells assessed as cell viability incubated fore 4 days by MTS assay; assay type: functional; conditions: NCI-N87, 96 h; procedure, shortened: as §1
[3] = tested on: MDA-MB-361; assay: Cytotoxicity against human MDA-MB-361 cells assessed as cell viability incubated fore 4 days by MTS assay; assay type: functional; conditions: MDA-MB-361, 96 h; procedure, shortened: as §1
[4] = Apparent intrinsic clearance in human liver microsomes at 1 uM; assay type: ADME; conditions: read-out: CLH(app)
Procedure, shortened: (§2)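 Apparent intrinsic clearance measured at 1 μM substrate in human liver microsomes (μl/min/mg) and in human hepatocytes (μl/min/million cells).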

[5] = tested on: Hepatocyte; assay: Apparent intrinsic clearance in human liver hepatocytes at 1 uM; assay type: ADME, cell-based; procedure, shortened: as §2
[6] = Drug metabolism in rat liver S9 fraction assessed as formation of amide hydrolysis products; assay type: ADME, subcellular
[7] = Drug recovery in Han Wistar rat urine at 36 ug/kg, iv bolus dose; assay type: ADME, organism-based; conditions: 0.036 mg/kg, read-out: Drug recovery
Procedure, shortened: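 Single IV bolus of 36 µg/kg. Fraction of dose recovered in urine (Wistar Han rats, n = 3) and in bile (Sprague-Dawley rats, n = 3).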

[8] = Drug metabolism in rat liver S9 fraction assessed as formation of NADPH-dependent oxidative metabolites; assay type: ADME, subcellular
[9] = Drug recovery in Han Wistar rat bile at 36 ug/kg, iv bolus dose; assay type: ADME, organism-based; conditions: 0.036 mg/kg, read-out: Drug recovery
[10] = Drug metabolism in monkey liver S9 fraction assessed as formation of amide hydrolysis products; assay type: ADME, subcellular, Macaca mulatta; conditions: rhesus monkey
[11] = Fraction unbound in rat plasma at 0.1 uM; assay type: ADME, cell-free
Procedure, shortened: (§3)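 Plasma protein binding measured at 0.1 uM in monkey, rat and human plasma. Reported as fraction unbound.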

[12] = biological target: Cytochrome P450 3A4 (Homo sapiens, UniProt P08684); assay: Drug metabolism assessed as human recombinant CYP3A4-mediated hydroxylation occurring on N-terminus; assay type: ADME; conditions: recombinant enzyme
Sequence of Cytochrome P450 3A4 (P08684 whole entry): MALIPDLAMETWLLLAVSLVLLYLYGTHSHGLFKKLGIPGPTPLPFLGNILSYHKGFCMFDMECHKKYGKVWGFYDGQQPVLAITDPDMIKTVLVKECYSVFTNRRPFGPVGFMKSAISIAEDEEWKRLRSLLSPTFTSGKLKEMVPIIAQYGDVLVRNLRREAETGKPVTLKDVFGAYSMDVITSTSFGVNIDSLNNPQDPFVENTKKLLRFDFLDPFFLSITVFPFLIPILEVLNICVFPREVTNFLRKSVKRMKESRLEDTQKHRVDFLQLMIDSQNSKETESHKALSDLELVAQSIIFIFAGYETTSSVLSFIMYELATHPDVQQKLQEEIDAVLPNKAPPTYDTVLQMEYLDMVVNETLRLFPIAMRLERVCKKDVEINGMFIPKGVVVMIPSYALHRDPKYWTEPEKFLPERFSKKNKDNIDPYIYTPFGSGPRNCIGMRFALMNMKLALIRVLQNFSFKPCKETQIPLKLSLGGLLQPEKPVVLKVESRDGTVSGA

[13] = Half life in Han Wistar rat at 20 ug/kg, iv by LC-MS/MS analysis; assay type: ADME, organism-based; conditions: in vivo, 0.02 mg/kg
Procedure, shortened: (§4)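 Male Wistar Han rats (n = 3), single IV dose of 20 µg/kg. Plasma levels by LC-MS/MS. Cmax, Tmax, AUCt (zero to last measurable concentration), systemic serum clearance, Vss and terminal t1/2 given as mean ± spread.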

[14] = Volume of distribution at steady state in Han Wistar rat at 20 ug/kg, iv by LC-MS/MS analysis; assay type: ADME, organism-based; conditions: in vivo, 0.02 mg/kg, read-out: Vdss; procedure, shortened: as §4
[15] = Fraction unbound in human plasma at 0.1 uM; assay type: ADME, cell-free; procedure, shortened: as §3
[16] = Drug metabolism in human liver S9 fraction assessed as formation of NADPH-dependent oxidative metabolites; assay type: ADME, subcellular
[17] = Drug metabolism in human liver S9 fraction assessed as formation of amide hydrolysis products; assay type: ADME, subcellular
[18] = Clearance in Han Wistar rat at 20 ug/kg, iv by LC-MS/MS analysis; assay type: ADME, organism-based; conditions: in vivo, 0.02 mg/kg; procedure, shortened: as §4
[19] = Drug metabolism in monkey liver S9 fraction assessed as formation of NADPH-dependent oxidative metabolites; assay type: ADME, subcellular, Macaca mulatta; conditions: rhesus monkey
[20] = AUCt in Han Wistar rat at 20 ug/kg, iv by LC-MS/MS analysis; assay type: ADME, organism-based; conditions: plasma, 0.02 mg/kg
Procedure, shortened: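 Male Wistar Han rats (n = 3) received a single IV dose of 20 µg/kg. Serum/plasma concentrations were measured by LC-MS/MS. AUCt was taken from time zero to the last measurable concentration. Values are reported as mean ±.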

[21] = Drug metabolism in rat liver S9 fraction assessed as formation of glucuronide conjugates; assay type: ADME, subcellular
[22] = Cmax in Han Wistar rat at 20 ug/kg, iv by LC-MS/MS analysis; assay type: ADME, organism-based; parameters: dose 20 ug/kg, route intravenous; conditions: in vivo, 0.02 mg/kg; procedure, shortened: as §4
[23] = Drug metabolism in monkey liver S9 fraction assessed as formation of glucuronide conjugates; assay type: ADME, subcellular, Macaca mulatta; conditions: rhesus monkey
[24] = Fraction unbound in monkey plasma at 0.1 uM; assay type: ADME, cell-free, Macaca mulatta; conditions: rhesus monkey; procedure, shortened: as §3
[25] = Tmax in Han Wistar rat at 20 ug/kg, iv by LC-MS/MS analysis; assay type: ADME, organism-based; conditions: in vivo, 0.02 mg/kg; procedure, shortened: as §4
[26] = Drug metabolism in human liver S9 fraction assessed as formation of glucuronide conjugates; assay type: ADME, subcellular

## CC[C@H](C)[C@@H]([C@@H](CC(=O)N1CCC[C@H]1[C@H](OC)[C@@H](C)C(=O)N[C@@H](Cc1ccccc1)c1nccs1)OC)N(C)C(=O)[C@@H](NC(=O)[C@H](C)NC)C(C)C (H-[NMeA]V[Dil][Dolaproine]-Doe)
[1]
  GI50: 0.23 nM
[2]
  GI50: 0.42 nM
[3]
  GI50: 0.25 nM

## CC[C@H](C)[C@@H]([C@@H](CC(=O)N1CCC[C@H]1[C@H](OC)[C@@H](C)C(=O)N[C@@H](Cc1ccccc1)c1nccs1)OC)N(C)C(=O)[C@@H](NC(=O)[C@]1(C)CCCN1)C(C)C
[1]
  GI50: 0.14 nM
[2]
  GI50: 0.15 nM
[3]
  GI50: 0.2 nM

## CC[C@H](C)[C@@H]([C@@H](CC(=O)N1CCC[C@H]1[C@H](OC)[C@@H](C)C(=O)N[C@@H](Cc1ccccc1)c1nccs1)OC)N(C)C(=O)[C@@H](NC(=O)C1(N)CC1)C(C)C (H-[Ac3c]V[Dil][Dolaproine]-Doe)
[1]
  GI50: 2.9 nM
[2]
  GI50: 6.4 nM
[3]
  GI50: 5.6 nM

## CC[C@H](C)[C@@H]([C@@H](CC(=O)N1CCC[C@H]1[C@H](OC)[C@@H](C)C(=O)N[C@@H](Cc1ccccc1)c1nccs1)OC)N(C)C(=O)[C@@H](NC(=O)CNC)C(C)C (H-[Sar]V[Dil][Dolaproine]-Doe)
[1]
  GI50: 0.49 nM
[2]
  GI50: 1.2 nM
[3]
  GI50: 0.69 nM

## CC[C@H](C)[C@@H]([C@@H](CC(=O)N1CCC[C@H]1[C@H](OC)[C@@H](C)C(=O)N[C@@H](Cc1ccccc1)c1nccs1)OC)N(C)C(=O)[C@@H](NC(=O)[C@@H](NC)C(C)C)C(C)C (H-[NMeV]V[Dil][Dolaproine]-Doe)
[4]
  microsomal CLint at 1 µM: 48 µL/min/mg
[1]
  GI50: 0.12 nM
[2]
  GI50: 0.3 nM
[3]
  GI50: 0.09 nM
[5]
  CLH(app): 11 µL/min/mg

## CC[C@H](C)[C@@H]([C@@H](CC(=O)N1CCC[C@H]1[C@H](OC)[C@@H](C)C(=O)N[C@@H](Cc1ccccc1)c1nccs1)OC)N(C)C(=O)[C@@H](NC(=O)[C@]1(C)CCCCN1)C(C)C
[1]
  GI50: 0.16 nM
[2]
  GI50: 0.25 nM
[3]
  GI50: 0.2 nM

## CC[C@H](C)[C@@H]([C@@H](CC(=O)N1CCC[C@H]1[C@H](OC)[C@@H](C)C(=O)N[C@H](C)[C@@H](O)c1ccccc1)OC)N(C)C(=O)[C@@H](NC(=O)[C@@H](NC)C(C)C)C(C)C (H-[NMeV]V[Dil][Dolaproine]-X1)
[4]
  microsomal CLint at 1 µM: 24 µL/min/mg
[1]
  GI50: 0.22 nM
[2]
  GI50: 0.54 nM
[3]
  GI50: 0.49 nM
[5]
  CLH(app): 3 µL/min/mg

## CC[C@H](C)[C@@H]([C@@H](CC(=O)N1CCC[C@H]1[C@H](OC)[C@@H](C)C(=O)N[C@@H](Cc1ccccc1)c1nccs1)OC)N(C)C(=O)[C@@H](NC(=O)[C@]1(F)CCNC1)C(C)C
[1]
  GI50: 0.16 nM
[2]
  GI50: 0.59 nM
[3]
  GI50: 0.25 nM

## CC[C@H](C)[C@@H]([C@@H](CC(=O)N1CCC[C@H]1[C@H](OC)[C@@H](C)C(=O)N[C@@H](Cc1ccccc1)c1nccs1)OC)N(C)C(=O)[C@@H](NC(=O)[C@@]1(C)CCCN1)C(C)C
[1]
  GI50: 0.11 nM
[2]
  GI50: 0.36 nM
[3]
  GI50: 0.21 nM

## CC[C@H](C)[C@@H]([C@@H](CC(=O)N1CCC[C@H]1[C@H](OC)[C@@H](C)C(=O)N[C@@H](Cc1ccccc1)c1nccs1)OC)N(C)C(=O)[C@@H](NC(=O)C(C)(C)NC)C(C)C (H-[NMeAib]V[Dil][Dolaproine]-Doe)
[1]
  GI50: 0.045 nM
[2]
  GI50: 0.12 nM
[3]
  GI50: 0.076 nM

## CC[C@H](C)[C@@H]([C@@H](CC(=O)N1CCC[C@H]1[C@H](OC)[C@@H](C)C(=O)N[C@@H](Cc1ccccc1)c1nccs1)OC)N(C)C(=O)[C@@H](NC(=O)C(C)(C)CNC)C(C)C
[1]
  GI50: 0.25 nM
[2]
  GI50: 1.1 nM
[3]
  GI50: 0.41 nM

## CC[C@H](C)[C@@H]([C@@H](CC(=O)N1CCC[C@H]1[C@H](OC)[C@@H](C)C(=O)N[C@@H](Cc1ccccc1)c1nccs1)OC)N(C)C(=O)[C@@H](NC(=O)[C@@]1(C)CCCCN1)C(C)C
[1]
  GI50: 0.35 nM
[2]
  GI50: 0.52 nM
[3]
  GI50: 0.4 nM

## CC[C@H](C)[C@@H]([C@@H](CC(=O)N1CCC[C@H]1[C@H](OC)[C@@H](C)C(=O)N[C@@H](Cc1ccccc1)c1nccs1)OC)N(C)C(=O)[C@@H](NC(=O)[C@@]1(F)CCNC1)C(C)C
[1]
  GI50: 0.29 nM
[2]
  GI50: 1.1 nM
[3]
  GI50: 0.6 nM

## CC[C@H](C)[C@@H]([C@@H](CC(=O)N1CCC[C@H]1[C@H](OC)[C@@H](C)C(=O)N[C@@H](Cc1ccccc1)c1nccs1)OC)N(C)C(=O)[C@@H](NC(=O)C(C)(C)CN)C(C)C
[1]
  GI50: 0.25 nM
[2]
  GI50: 1.4 nM
[3]
  GI50: 0.81 nM

## CC[C@H](C)[C@@H]([C@@H](CC(=O)N1CCC[C@H]1[C@H](OC)[C@@H](C)C(=O)N[C@@H](Cc1ccccc1)c1nccs1)OC)N(C)C(=O)[C@@H](NC(=O)[C@@H](N)C(C)C)C(C)C (H-VV[Dil][Dolaproine]-Doe)
[1]
  GI50: 5.3 nM
[2]
  GI50: 10 nM
[3]
  GI50: 9 nM

## CC[C@H](C)[C@@H]([C@@H](CC(=O)N1CCC[C@H]1[C@H](OC)[C@@H](C)C(=O)N[C@@H](Cc1ccccc1)c1nccs1)OC)N(C)C(=O)[C@@H](NC(=O)C(C)(C)N)C(C)C (H-[Aib]V[Dil][Dolaproine]-Doe)
[6]
  Drug metabolism: metabolite_notdetected
[7]
  dose excreted: 8%
[8]
  Drug metabolism: metabolite_detected
[9]
  dose excreted: 4%
[4]
  microsomal CLint at 1 µM: 84 µL/min/mg
[10]
  Drug metabolism: metabolite_notdetected
[11]
  fraction unbound at 0.1 µM: 0.1
[12]
  Drug metabolism: metabolite_detected
[13]
  half-life: 351 min
[14]
  Vd: 14.7 L/kg
[15]
  fraction unbound at 0.1 µM: 0.07
[16]
  Drug metabolism: metabolite_detected
[1]
  GI50: 0.26 nM
[17]
  Drug metabolism: metabolite_notdetected
[18]
  clearance: 70 mL/min/kg
[19]
  Drug metabolism: metabolite_detected
[2]
  GI50: 0.27 nM
[3]
  GI50: 0.19 nM
[20]
  AUC(0-t): 4.51 ng·h/mL
[21]
  Drug metabolism: metabolite_notdetected
[22]
  Cmax: 19.4 ng/mL
[23]
  Drug metabolism: metabolite_notdetected
[24]
  fraction unbound at 0.1 µM: 0.24
[25]
  Tmax: 8.4 min
[5]
  CLH(app): 21 µL/min/mg
[26]
  Drug metabolism: metabolite_notdetected

## CC[C@H](C)[C@@H]([C@@H](CC(=O)N1CCC[C@H]1[C@H](OC)[C@@H](C)C(=O)N[C@@H](Cc1ccccc1)c1nccs1)OC)N(C)C(=O)[C@@H](NC(=O)C1(N)CCCC1)C(C)C (H-[Ac5c]V[Dil][Dolaproine]-Doe)
[1]
  GI50: 0.28 nM
[2]
  GI50: 0.33 nM
[3]
  GI50: 0.35 nM
